# procasp3 activ: activators of human procaspase-3; hit rate 0.11% among 330,000; activation, % at 8.5 µM; recombinant procaspase-3 D3A, Ac-DEVD-pNA absorbance 405 nm; AID 463141;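 active = activation above the mean of all tested compounds plus 3 SD, cut at about 21% in these data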;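 note: 0% = DMSO alone and 100% = DMSO wells spiked with extra 5 µM PC-3 D3A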
# Target sequence (P42574 whole entry D9A/D28A/D175A): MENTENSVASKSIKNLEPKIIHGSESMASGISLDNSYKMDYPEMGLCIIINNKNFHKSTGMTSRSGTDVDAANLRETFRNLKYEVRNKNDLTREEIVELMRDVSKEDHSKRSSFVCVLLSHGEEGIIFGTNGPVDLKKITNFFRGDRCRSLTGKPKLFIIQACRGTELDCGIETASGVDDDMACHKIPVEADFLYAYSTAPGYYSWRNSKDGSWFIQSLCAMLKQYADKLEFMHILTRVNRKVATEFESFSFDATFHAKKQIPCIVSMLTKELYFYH
#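 Evaluation: percent activation relative to control range; Material: Procaspase-3 D3A mutant, all three cleavage aspartates alanine; Compound: single dose, 8.5 µM nominal compound, 0.8% DMSO; Replication: one well per compound; Signal: absorbance at 405 nm, 0 and 120 min; Schedule: 1 h preincubation plus 2 h reaction at 25 °C.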
# GAA850 FXN act: increases GAA850 frataxin promoter reporter activity | hit rate 0.56% among 360,000 | HEK293 lucGAA850 FXN promoter luciferase reporter, 24 h; percent of 10 µM SAHA response | activation, % at 6 µM | AID 540364;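 active = activation above the average of all compounds screened plus 3 SD, cutoff fixed separately per campaign, cut at about 7.5% in these data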;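 note: 0% = DMSO wells and 100% = 10 µM SAHA wells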
# proCasp7 act: activates human procaspase-7, counter-screen for procaspase-3 activators; P55210; recombinant procaspase-7, Ac-DEVD-pNA absorbance 405 nm; D23A/D198A/D206A triple mutant, cannot self-cleave; scale: DMSO 0, 5 µM enzyme 100; activation, % at 8.5 µM; hit rate 0.093% among 330,000; AID 463210;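 active = percent activation above the screen-wide mean plus 3 SD, cut at about 25% in these data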
# Target sequence (P55210 whole entry D23A/D198A/D206A): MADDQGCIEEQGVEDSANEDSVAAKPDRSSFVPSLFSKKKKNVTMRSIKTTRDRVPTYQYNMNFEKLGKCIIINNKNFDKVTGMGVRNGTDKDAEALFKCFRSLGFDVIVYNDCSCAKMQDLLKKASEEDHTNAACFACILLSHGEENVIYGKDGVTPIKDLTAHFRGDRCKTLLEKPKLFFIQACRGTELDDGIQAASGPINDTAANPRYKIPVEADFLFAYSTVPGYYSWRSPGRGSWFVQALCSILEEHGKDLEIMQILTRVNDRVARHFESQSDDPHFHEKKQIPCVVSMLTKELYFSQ
#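 Assay system: Uncleavable procaspase-7 mutant enzyme; Input: 2 µM procaspase-7 mutant as dispensed; Also added: DEVD-pNA substrate; Medium: Zinc-free HEPES pH 7.4 with 300 mM NaCl, 0.01% Triton X-100; Timing: 1 h compound preincubation, 2 h substrate cleavage, 25 °C; Measured by: Epi-absorbance of released pNA at 405 nm, two timepoints.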
# GAA30 FXN cntr: GAA30 FXN promoter activation counter-screen | AID 588350 | shares compounds with GAA850 FXN act | HEK293 lucGAA30 FXN promoter luciferase, 24 h; DMSO = 0%, 5 µM ipriflavone = 100% | activation, % at 6 µM | hit rate 66% among 1,900;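 active = mean activation above the mean of solvent-only control wells plus 3 SD, cut at about 22% in these data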;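 note: counterscreen of GAA850 promoter hits where activity marks nonselective or luminescence artifacts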
# FXN GAA850 conf: GAA850 FXN promoter activation confirmation | shares compounds with GAA850 FXN act | AID 588351 | hit rate 86% among 1,900 | activation, % at 6 µM | HEK293 lucGAA850 FXN promoter luciferase reporter, 24 h; 100% = activation by SAHA;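 active = mean activation above a set limit taken from the primary screen, cut at about 8% in these data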;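 note: 0% = DMSO wells and 100% = 10 µM SAHA wells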
# * = called active by the depositor; . = no result given; ! = a repeat was not active. Compounds with a hit are over-represented: about 0.7% of the library has one in this group of screens.
SMILES,procasp3 activ,GAA850 FXN act,proCasp7 act,GAA30 FXN cntr,FXN GAA850 conf
CC(C)CCn1c(SCc2ccc(Cl)cc2)nc2c1c(=O)[nH]c(=O)n2C,-8,6,-21,.,.
CCc1nn(C(CC)C(=O)NCCc2ccc(OC)cc2OC)c(=O)c2cc3occc3n12 (stereo unspecified),8,10*,3,13,9.5*
Cc1cccc2c1-c1sc(C(=O)Nc3nccs3)cc1CO2,-4,-1,-3,.,.
CCC(=O)Nc1cc2c(cc1Cl)-c1ccccc1C2,.,8.4*,.,85*,31*
COc1ccc(C)cc1NC(=O)C/C(C)=N/NC(=O)Cc1cccc2ccccc12,3,1,-3,.,.
COc1ccc(O)c(/C=N/n2c(-c3ccco3)csc2=Nc2cccnc2)c1,-2,2,-9,.,.
CCCCc1ccc(NC(=S)NCCN2CCOCC2)cc1,4,1,0,.,.
CSC1=C(C#N)C(c2ccccc2C)C(C#N)=C(N)N1 (stereo unspecified),-1,11*,-7,25*,15*
O=C1C=C(Nc2ccccc2)CC(c2ccccc2)C1 (stereo unspecified),5,1,17,.,.
CC(=O)OCC(=O)C1(O)CCC2C3CCC4CC(O)CCC4(C)C3C(=O)CC21C (stereo unspecified),.,-2,.,.,.
O=[N+]([O-])c1ccc2[nH]c(O)c(N=NC3CS(=O)(=O)CC3O)c2c1 (stereo unspecified),0,2,5,.,.
Cc1ccc(-n2nc3ccc(N)cc3n2)cc1,-2,-5,6,.,.
O=c1oc2ccccc2c(Nc2ccc(F)cc2)c1[N+](=O)[O-],-2,1,9,.,.
COc1ccc(NC(=O)C2CCCN2S(=O)(=O)c2ccc3c(c2)CCC(=O)N3)cc1Cl (stereo unspecified),9,9.1*,-7,6,12*
Cc1ccc(S(=O)(=O)Cn2nnnc2C(C(C)C)N2CCSCC2)cc1 (stereo unspecified),2,0,2,.,.
O=C(NCC1CCCCC1)c1ccc(F)cc1Cl,3,5,10,.,.
Cc1ccc2[nH]c3ccccc3c(=O)c2c1,-5,2,2,.,.
CCN1CCN(c2ccc(NC(=O)c3ccc([N+](=O)[O-])o3)cc2Cl)CC1,.,4,.,.,.
O=S(=O)(NCCO)c1cccc2cccnc12,4,14*,-1,20,5
O=C(NCCc1ccccc1)C(=O)NCC1OCCN1S(=O)(=O)c1cc(F)ccc1F (stereo unspecified),8,1,0,.,.
O=c1sc(N2CCN(c3ccccc3F)CC2)nc2ccsc12,-1,7.9*,2,106*,40*
O=C(Nc1ccc2c(c1)oc1ccccc12)c1ccc2c(c1)OCO2,3,3,19,.,.
Cn1c(/C=C/c2cccc([N+](=O)[O-])c2)c([N+](=O)[O-])c(=O)n(C)c1=O,7,-2,10,.,.
Cc1nc(SCC(=O)c2cccs2)c2oc3ccccc3c2n1,0,7.6*,6,101*,39*
Cc1nc2nc(-c3ccccc3)nn2c(C)c1C,14,7.6*,3,115*,41*
SMILES,procasp3 activ,GAA850 FXN act,proCasp7 act,GAA30 FXN cntr,FXN GAA850 conf
N/C(=N/OC(=O)c1ccccc1Cl)c1ncc([N+](=O)[O-])s1,1,15*,-1,103*,51*
CCOC(=O)CC(=O)CSc1nc2c(cc1C#N)CCCCCC2,5,-1,-3,.,.
Cc1ccc(S(=O)(=O)Cn2nnnc2C(C(C)C)N2CCc3ccccc3C2)cc1 (stereo unspecified),2,10*,-11,8,7.7*
CC[C@@]12C(=O)N(c3cccc(C)c3)C(=O)N1[C@H](c1ccc(Br)cc1)[C@@H]1C(=O)N(C(C)(C)C)C(=O)[C@@H]12,-10,16*,-1,23*,11*
CNC(=O)CN(c1ccc(C23CC4CC(CC(C4)C2)C3)cc1)S(C)(=O)=O,-8,7.6*,-2,26*,15*
COc1cc2c(cc1OC)-c1cc(Nc3ccccc3)nc(=O)n1CC2,-4,4,0,.,.
Cc1ccc(OCC(=O)Nc2cnn(CCCC(=O)O)c2)c([N+](=O)[O-])c1,1,4,4,.,.
CCCCOn1c(C)c(C(=O)OCC)c2c3no[n+]([O-])c3ccc21,3,1,-9,.,.
Nc1cccc2nc3ccccc3cc12,-12,19*,-6,-14,101*
CC1Oc2ccccc2C=C1/C=N/Nc1ccc(C(=O)O)cc1 (stereo unspecified),-38,10*,-30,97*,38*
OCC1OC(n2cnc3c(N4CCCCC4)ncnc32)C(O)C1O (stereo unspecified),.,0,.,.,.
Cc1ccccc1S(=O)(=O)N(C)C[C@@H]1OCc2ccccc2-c2c(n(C)c3ccccc23)C(=O)N([C@H](C)CO)C[C@@H]1C,.,20*,.,18,10*
Cc1ccc(S(=O)(=O)N2CCOCC2)cc1NC(=O)CNC1CCCC1,3,1,8,.,.
CCSc1nc2c(c(=O)n(C)c(=O)n2C)n1Cc1ccc(Cl)cc1,5,1,1,.,.
CCCC[n+]1c(-c2ccc(Cl)cc2Cl)csc1Nc1ccccc1,1,2,6,.,.
NNC(=O)c1ccc(CSc2cccc3cccnc23)cc1,-2,0,-10,.,.
c1ccc(-c2n[nH]c(-c3ccccn3)n2)nc1,7,7.7*!,-9,102*,27*
COc1ccc(-c2cnc3cccnn23)cn1,.,2,.,.,.
O=C(O)c1ccccc1NN=C1CCCCC1,-3,9.0*,0,38*,7
Cc1snc(SCC(=O)c2ccc(F)cc2)c1C#N,-8,8.2*,3,79*,28*
Cc1sc2ncnc(N3CCC(C(=O)N(C)CC(=O)Nc4ccc(Cl)c(C(F)(F)F)c4)CC3)c2c1C,5,-3,6,.,.
CCN1CCCC1CNC(=O)c1ccc2c(c1)NC(=O)/C(=C\c1ccc(OC)c(OC)c1)S2 (stereo unspecified),4,7.7*,-11,16,7
CCc1nnc(NC(=O)CCN2C(=O)/C(=C/c3cc(OC)c(OC)c(OC)c3)SC2=S)s1,-9,-1,-19,.,.
O=C(/C=C/c1c(F)cccc1Cl)N1CCOCC1,-2,-1,3,.,.
CC(C)Oc1ccc(S(=O)(=O)N2CCOCC2)cc1NC(=O)C1CCCCC1,4,0,7,.,.
SMILES,procasp3 activ,GAA850 FXN act,proCasp7 act,GAA30 FXN cntr,FXN GAA850 conf
Cc1c(CC(=O)N2CCN(C(=O)C3COc4ccccc4O3)CC2)c(=O)oc2cc(O)cc(O)c12 (stereo unspecified),16,0,17,.,.
COc1cc2c(cc1OC)-c1cc(NC3CCCCCC3)nc(=O)n1CC2,-8,12*,4,26*,12*
CCCN1C=CC(=C/C=C(\C#N)C(=O)OCC)C=C1,-23,.,-19,.,.
CCC(=O)N1CCN(c2ccc(NC(=O)c3ccc([N+](=O)[O-])o3)cc2Cl)CC1,.,9.3*,.,42*,26*
O=C(Nc1ccc(Cl)cc1)Nc1ccc(Br)cn1,7,1,-6,.,.
CC1(C)Cc2c(c(N3CCOCC3)nc3sc(C#N)c(N)c23)CS1,-9,8.3*,-12,18,16*
Cn1c2ccccc2c2nnc(N/N=C/c3ccc(O)cc3)nc21,-1,1,6,.,.
C[C@H](CO)N1C[C@H](C)[C@H](CN(C)S(=O)(=O)c2ccccc2)OCc2ccccc2-c2c(n(C)c3ccccc23)C1=O,.,1,.,.,.
